Assay results published in ChEMBL document CHEMBL1148082, “Cucurbitacins, cell adhesion inhibitors from Conobea scoparioides” (J Nat Prod, 1994).
Activity calls are given as the source filed them. The calls are words filed in the database; no cut-off is given here.

Key:
[1] = species: Homo sapiens; assay: Inhibition of actin polymerization in fMLP-stimulated human neutrophils assessed as positive fluorescence signal at 10 uM
In short: (§1)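 Human peripheral blood neutrophils were preincubated with compound for 45 min at 37° in PBS with Ca²⁺/Mg²⁺ and 10% fetal calf serum. They were then stimulated with fMLP (1 × 10⁻⁸ M final) for 1 min at 37°. Cells were fixed and permeabilized for at least 30 min at room temperature in 3% paraformaldehyde with lysophosphatidylcholine (12.5 µg/ml), pH 7.6. They were then stained with NBD-phalloidin for 15 min at 37° and analysed by flow cytometry (ex 488, em 530 nm). The value is the percent of cells with fluorescence above background.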

[2] = species: Homo sapiens; assay: Inhibition of actin polymerization in fMLP-stimulated human neutrophils assessed as positive fluorescence signal at 1 uM; in short: as §1
[3] = test system: JY; assay: Cytotoxicity against human JY cells assessed as inhibition of thymidine uptake at 0.3 uM by scintillation counting; format: functional
In short: (§2)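 PKH26-stained JY cells were held at 37° with compound (0.3, 1.0, 3.3 or 50 μM) for 24 h and pulsed with tritiated thymidine during the last 5 h. Uptake was counted by scintillation and expressed as % inhibition.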

[4] = test system: JY; assay: Cytotoxicity against human JY cells assessed as inhibition of thymidine uptake at 1 uM by scintillation counting; format: functional; in short: as §2
[5] = test system: JY; assay: Cytotoxicity against human JY cells assessed as inhibition of thymidine uptake at 3.3 uM by scintillation counting; format: functional; in short: as §2
[6] = species: Homo sapiens; assay: Inhibition of actin polymerization in fMLP-stimulated human neutrophils assessed as positive fluorescence signal at 0.33 uM; in short: as §1
[7] = species: Homo sapiens; assay: Inhibition of actin polymerization in fMLP-stimulated human neutrophils assessed as positive fluorescence signal at 3.3 uM; in short: as §1
[8] = biological target: Protein kinase C (PKC) (Homo sapiens) (UniProt O94806+P41743+P17252+P05129+Q05655+P05771+Q05513+Q02156+P24723+Q15139+Q04759); assay: Inhibition of PKC in human JY cells; format: cell-based
[9] = test system: JY; assay: Cytotoxicity against human JY cells assessed as inhibition of thymidine uptake up to 5 hrs; format: functional, cell-based
In short: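 Proliferation assay in PKH26-stained JY cells exposed to test compounds at 37° for 5 h, with a tritiated thymidine pulse over the final 5 h. Thymidine uptake was quantitated by scintillation counting.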

[10] = test system: JY; assay: Cytotoxicity against human JY cells after 48 hrs by MTT assay; format: functional, cell-based
In short: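 PKH26-stained JY cells incubated at 37° with test compounds for 48 h. MTT added for the last 4 h. Cells and formazan crystals were solubilized, and colour was read on an ELISA plate reader.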

[11] = test system: JY; assay: Cytotoxicity against human JY cells up to 45 mins; format: functional, cell-based
In short: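 Washout format: stained JY cells were treated with compounds for 45 min, matching the adhesion assay length, then washed extensively. Cells were then either incubated 24 h with a tritiated thymidine pulse in the last 5 h and scintillation counting, or run in the 48-h MTT assay.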

[12] = test system: JY; assay: Effect on cell activation in human JY cells assessed as inhibition of Ca2+ flux; format: functional, cell-based
[13] = test system: JY; assay: Cytotoxicity against human JY cells assessed as inhibition of thymidine uptake at 50 uM by scintillation counting; format: functional; in short: as §2

Row | Compound | inhibition [1] [%] | inhibition [2] [%] | inhibition at 0.3 µM [3] [%] | inhibition at 1 µM [4] [%] | inhibition at 3.3 µM [5] [%] | inhibition [6] [%] | inhibition [7] [%] | Activity [8] | Activity [9] | Activity [10] | Activity [11] | Activity [12] | inhibition at 50 µM [13] [%]
1 | C=C1[C@@H](C)[C@H]2[C@H](Cc3ccccc3)NC(=O)[C@]23OC(=O)/C=C/[C@H](O)CCC[C@@H](C)C/C=C/[C@H]3[C@@H]1O | 4.2 | 45.5 | – | – | – | – | – | – | – | – | – | – | –
2 | CC(=O)OC(C)(C)/C=C/C(=O)[C@](C)(O)[C@H]1[C@H](O)C[C@@]2(C)[C@@H]3CC=C4[C@H](C[C@H](O)C(=O)C4(C)C)[C@]3(C)C(=O)C[C@]12C [CUCURBITACIN B] | – | 19.5 | 39 | 63 | 71 | 29.8 | 9.6 | – | – | – | – | – | –
3 | CC(C)(O)/C=C/C(=O)[C@](C)(O)[C@H]1[C@H](O)C[C@@]2(C)[C@@H]3CC=C4[C@@H](C[C@H](O)C(=O)C4(C)C)[C@]3(C)C(=O)C[C@]12C [CUCURBITACIN D] | – | 64.6 | 12 | 45 | 58 | 75.2 | 24.3 | – | – | – | – | – | –
4 | CC(=O)OC(C)(C)/C=C/C(=O)[C@](C)(O)[C@H]1[C@H](O)C[C@@]2(C)[C@@H]3CC=C4[C@@H](C=C(O)C(=O)C4(C)C)[C@]3(C)C(=O)C[C@]12C [CUCURBITACIN E] | – | 24.7 | 19 | 60 | 68 | 21.5 | 3.8 | inactive | inactive | Active | Toxic | inactive | –
5 | CC(C)(O)/C=C/C(=O)[C@](C)(O)[C@H]1[C@H](O)C[C@@]2(C)[C@@H]3CC=C4[C@@H](C=C(O)C(=O)C4(C)C)[C@]3(C)C(=O)C[C@]12C [CUCURBITACIN I] | – | 15.3 | 34 | 63 | 58 | 60.5 | 20.5 | inactive | – | – | – | inactive | –
6 | CC(C)(O)CCC(=O)[C@@](C)(O)C1[C@H](O)C[C@@]2(C)[C@@H]3CC=C4C(C=C(O)C(=O)C4(C)C)[C@]3(C)C(=O)C[C@]12C (stereo partly specified) [CUCURBITACIN L] | – | 79.2 | – | – | – | 86.2 | 77.7 | – | – | – | – | – | 69
7 | CC(C)(O)CCC(=O)[C@](C)(O)[C@H]1[C@H](O)C[C@@]2(C)[C@@H]3CC=C4[C@@H](C[C@H](O)C(=O)C4(C)C)[C@]3(C)C(=O)C[C@]12C [CUCURBITACIN R] | – | 82.8 | 20 | 22 | 7 | 79.2 | 86 | inactive | – | – | – | inactive | 74
